According to ChEMBL document CHEMBL1130878 (Bioorg Med Chem Lett, 1998):

Columns and labels:
[1] = target: T1, Endothelin receptor type B (Sus scrofa, UniProt P35463); test: In vitro ability to inhibit specific [125I]ET1 binding to porcine kidney (inner medulla) membranes Endothelin B receptor
T1 sequence (P35463 whole entry): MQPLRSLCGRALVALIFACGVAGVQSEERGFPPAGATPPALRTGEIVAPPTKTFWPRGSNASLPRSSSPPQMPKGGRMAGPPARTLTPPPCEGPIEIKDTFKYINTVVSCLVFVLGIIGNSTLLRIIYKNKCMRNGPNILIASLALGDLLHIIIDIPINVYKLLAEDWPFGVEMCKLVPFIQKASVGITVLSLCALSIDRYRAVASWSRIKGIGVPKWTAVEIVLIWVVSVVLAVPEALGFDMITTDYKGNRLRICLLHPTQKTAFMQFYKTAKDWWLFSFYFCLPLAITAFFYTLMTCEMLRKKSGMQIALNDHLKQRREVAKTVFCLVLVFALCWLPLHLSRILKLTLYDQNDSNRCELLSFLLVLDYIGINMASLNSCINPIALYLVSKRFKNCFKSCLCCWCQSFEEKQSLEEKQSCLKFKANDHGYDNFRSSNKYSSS

Endothelin-1 receptor = target: T2, Endothelin-1 receptor (Rattus norvegicus, UniProt P26684); test: In vitro ability to inhibit specific [125I]ET1 binding to rat aorta membranes Endothelin A receptor; format: tissue-based
T2 sequence (P26684 whole entry): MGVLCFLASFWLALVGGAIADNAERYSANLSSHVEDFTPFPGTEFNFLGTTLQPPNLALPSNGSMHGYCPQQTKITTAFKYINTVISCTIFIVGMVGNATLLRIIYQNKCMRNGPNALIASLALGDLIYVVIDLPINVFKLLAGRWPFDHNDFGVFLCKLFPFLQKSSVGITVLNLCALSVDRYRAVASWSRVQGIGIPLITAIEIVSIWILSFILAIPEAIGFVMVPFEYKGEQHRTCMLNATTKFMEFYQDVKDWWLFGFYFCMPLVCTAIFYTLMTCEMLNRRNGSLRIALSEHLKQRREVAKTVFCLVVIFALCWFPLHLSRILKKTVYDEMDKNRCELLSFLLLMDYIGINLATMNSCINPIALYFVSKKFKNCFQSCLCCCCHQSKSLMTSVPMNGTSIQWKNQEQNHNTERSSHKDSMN

Rattus norvegicus = organism: Rattus norvegicus; test: Compound was evaluated for the functional assay performed by obtaining ET-1 concentration-response curves [pA2(ETA)] in isolated rat aortic rings; settings: Aorta, read-out: pA2 (converted)
In short: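 Functional ETA assay: ET-1 concentration-response curves in isolated rat aortic rings with the endothelium removed. Antagonism is expressed as pA2.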

Oryctolagus cuniculus = organism: Oryctolagus cuniculus; test: Compound was evaluated for the functional assay performed by obtaining sarafotoxin 6c concentration-response curves [pA2(ETB)] in isolated rabbit jugularis vein

Row | IC50 [1] | IC50 (Endothelin-1 receptor) | SMILES | Kb (Rattus norvegicus) | Kb (Oryctolagus cuniculus)
1 | 0.55 µM | 0.064 µM | COc1cc(C/C(C(=O)c2ccc(OC(C)C)cc2)=C(/C(=O)O)c2ccc3nsnc3c2)cc(OC)c1OC |  | 
2 | 1 µM | 0.0034 µM | COc1ccc(C(=O)/C(Cc2cccc(OC)c2)=C(\C(=O)O)c2ccc3nsnc3c2)cc1 |  | 
3 |  | 0.012 µM | COc1cc(F)ccc1C(=O)/C(Cc1cc(OC)c(OC)c(OC)c1)=C(\C(=O)O)c1ccc2nsnc2c1 |  | 
4 | 0.46 µM | 0.028 µM | COc1cc(C/C(C(=O)c2ccc3c(c2)CCO3)=C(/C(=O)O)c2ccc3nsnc3c2)cc(OC)c1OC |  | 
5 | 0.18 µM | 0.001 µM | COc1ccc(C(=O)/C(Cc2cc(OC)c(OC)c(OC)c2)=C(\C(=O)O)c2ccc3nsnc3c2)cc1Cl |  | 
6 | 0.34 µM | 0.0003 µM | COc1ccc(C(=O)/C(Cc2cc(OC)c(OC)c(OC)c2)=C(\C(=O)O)c2ccc3nsnc3c2)cc1 | 0.00316 µM | 0.794 µM
7 | 0.34 µM | 0.0013 µM | COc1ccc(C(=O)/C(Cc2cc(OC)c(OC)c(OC)c2)=C(\C(=O)O)c2ccc3c(c2)OCO3)cc1 [PD-156707 SODIUM] | 0.0251 µM | > 3.16 µM
8 | 4.8 µM | 0.016 µM | COc1ccccc1C(=O)/C(Cc1cc(OC)c(OC)c(OC)c1)=C(\C(=O)O)c1ccc2nsnc2c1 |  | 
9 | 0.22 µM | 0.057 µM | COc1ccc(C(=O)/C(Cc2cc(OC(C)C)c(OC(C)C)c(OC(C)C)c2)=C(\C(=O)O)c2ccc3nsnc3c2)cc1 |  | 
10 | 2.9 µM | 0.014 µM | COc1ccc(C(=O)/C(Cc2ccc(OC)c(F)c2)=C(\C(=O)O)c2ccc3nsnc3c2)cc1 |  | 
11 | 0.82 µM | 0.0034 µM | COc1ccc(C(=O)/C(Cc2ccccc2OC)=C(\C(=O)O)c2ccc3nsnc3c2)cc1 |  | 
12 | 1.4 µM | 0.0034 µM | COc1ccc(C(=O)/C(Cc2ccc3c(c2)CCO3)=C(\C(=O)O)c2ccc3nsnc3c2)cc1 |  | 
13 | 4.55 µM | 0.0074 µM | COc1ccc(C(=O)/C(Cc2ccccc2)=C(\C(=O)O)c2ccc3c(c2)OCO3)cc1 |  | 
14 |  | 0.003 µM | COc1ccc(C(=O)/C(Cc2cc(OC)c(OC)c(OC)c2)=C(\C(=O)O)c2ccc3nsnc3c2)c(F)c1 |  | 
